TAAR1 agonist = agonists of human TAAR1 | 360,000 tested, 0.99% active | CHO RD-HGA16 TAAR1, Fluo-8 calcium fluorescence; vehicle wells 0%, saturating PEA agonist 100% | AID 624467 | Q96RJ0 | activation, % at 3 µM;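 active = activation above the mean activation of all test compounds in the run plus 3 SD, cut at about 38% in these data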
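System: CHO RD-HGA16 cells carrying human TAAR1 plus Gα16; Incubation: 17-24 h seeding, 75 min 37 °C dye, 30 min RT; Measured by: Fluo-8 fluorescence, 5 s baseline then 140 s kinetic read; Control set: DMSO and PEA EC100; Replication: single well for each compound.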
TAAR1 antagonist = antagonists of human TAAR1. Q96RJ0. CHO RD-HGA16 TAAR1, Fluo-8 calcium fluorescence, antagonist. inhibition, % at 3 µM. 360,000 tested, 1.5% active. AID 624466;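 active = inhibition above a per-plate cutoff, the mean inhibition of test compounds on that plate plus 3 SD, cut at about 49% in these data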;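 note: 0% = DMSO plus EC80 beta-PEA response and 100% = DMSO alone without agonist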
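Test system: CHO RD-HGA16 cells bearing hTAAR1 | Reagent: β-PEA, EC80 | Compound dosing: 3 µM, single point | Schedule: Dye loading 75 min at 37 °C, then 30 min room temperature | Signal: Calcium fluorescence with Fluo-8 | Evaluation: Percent inhibition of PEA-evoked calcium signal, max/basal emission ratio | Control set: DMSO-only wells and EC80 β-PEA-stimulated wells | Repeats: Singlicate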
CHRM1 antagonist = antagonists of human M1 muscarinic receptor; 360,000 tested, 1.3% active; CHO-K1 hM1, Fluo-8 calcium fluorescence, ACh EC80 antagonist; inhibition, % at 3 µM;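 active = percent inhibition above its own plate's cutoff, namely the mean of that plate's compound wells plus 3 SD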;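 note: peak over basal fluorescence ratio during 140 s after agonist addition; 0% = ACh EC80 plus DMSO and 100% = DMSO alone without agonist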
Target sequence (P11229 whole entry, looked up): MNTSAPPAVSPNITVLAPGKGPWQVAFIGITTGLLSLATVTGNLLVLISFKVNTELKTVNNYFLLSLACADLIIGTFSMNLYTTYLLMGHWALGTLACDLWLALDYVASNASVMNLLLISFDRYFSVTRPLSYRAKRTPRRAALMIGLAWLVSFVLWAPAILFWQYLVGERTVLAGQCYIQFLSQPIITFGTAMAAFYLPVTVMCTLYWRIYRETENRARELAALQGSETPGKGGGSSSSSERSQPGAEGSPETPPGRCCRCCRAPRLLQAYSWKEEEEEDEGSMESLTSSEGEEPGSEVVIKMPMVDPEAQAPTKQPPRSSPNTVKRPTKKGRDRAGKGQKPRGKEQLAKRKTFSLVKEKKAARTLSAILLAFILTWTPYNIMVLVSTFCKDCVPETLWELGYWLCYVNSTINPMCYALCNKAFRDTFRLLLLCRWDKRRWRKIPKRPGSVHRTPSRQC
CHRM1 agonist = human M1 muscarinic receptor agonism | activation, % at 3 µM | CHO-K1 hM1, Fluo-8 calcium fluorescence, agonist mode; 0% DMSO, 100% acetylcholine EC100 | 360,000 tested, 0.33% active;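 active = activation above the run's mean compound activation plus 3 SD, cut at about 16% in these data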;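 note: peak over basal fluorescence ratio within a 140 s kinetic read after compound addition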
CHRM1 PAM = potentiates human M1 receptor response to acetylcholine; P11229; CHO-K1 hM1, Fluo-8 calcium fluorescence, ACh EC20; 0% = ACh EC20, 100% = maximal ACh; activation, % at 3 µM; 360,000 tested, 0.088% active; in the data active = activation above about 19%, passing the limit was not always enough
The depositor's hits bear a star; / = no result shown. The list is not random: actives were taken first. Their share in the collection is about 3.4%.

SMILES	TAAR1 agonist	TAAR1 antagonist	CHRM1 antagonist	CHRM1 agonist	CHRM1 PAM
CCOC(=O)C1=C(CC)Nc2ccccc2N=C1NC(=O)Nc1ccc(Cl)c(Cl)c1	9	43	33*	5	-16
CSc1ccc(CCNC(=O)c2cc(-c3ccccc3)c(N3CCOCC3)s2)cc1	2	30	-4	5	14
CN1CCN(C2=Cc3ccccc3Sc3cc(F)c(F)cc32)CC1	37	-5	70*	-6	-21
c1ccc2c(c1)[nH]c1ccncc12	4	6	-3	18*	1
CN(C)S(=O)(=O)c1cccc(NC(=O)COC(=O)[C@H](Cc2ccccc2)NC(=O)c2ccco2)c1	14	55*	0	-1	-6
Cc1ccccc1N1CCN(CCCN2C(=O)CC(=C(c3ccccc3)c3ccccc3)C2=O)CC1	2	-3	95*	-5	-20
CC12CCC(=O)C=C1CCC1C2CCC2(C)C(c3csc(N)n3)CCC12 (stereo unspecified)	23	51*	79*	1	-27
CC(C)(C)OC(=O)N(CCc1ccccc1)Cc1ccc(OCc2cccc(NC(=O)C3CCCC3)c2)cc1	4	8	-2	1	2
CC1CCN(CC(=O)N2CCCc3c2c(=O)oc2ccc(OCc4ccccc4)cc32)CC1	2	1	49*	-6	-23
COc1ccccc1Cn1c(C)c(C(=O)NCc2cccc(C)c2)sc1=O	2	-28	1	-8	3
COc1cccc(NC(=O)N(C)C[C@H]2OCc3cn(nn3)CCCC(=O)N([C@H](C)CO)C[C@@H]2C)c1	3	15	/	/	/
Cc1ccc(C(=O)N2CCCCC2)cc1NC1=C(Cl)C(=O)N(Cc2ccccc2)C1=O	4	50*	28	-4	-18
CC(C)c1ccc2c(c1)C1(NN=C(c3ccccc3)S1)C(=O)N2 (stereo unspecified)	-5	25	30*	-5	-11
O=S(=O)(NCC(Nc1ccccc1)c1ccccc1)c1ccc(Cl)cc1 (stereo unspecified)	-1	51*	17	-6	-12
CCNC(=O)c1cc2c(c(-c3cccc(-c4cc5ccccc5o4)c3)n1)[C@H](CCO)N(C(=O)NC(C)C)C2	12	56*	/	/	/
COC(=O)c1cc2c(c3c4ccccc4n(S(=O)(=O)c4cccc(C)c4)c13)C(=O)N(Cc1ccc(N(C)C)cc1)C2	0	-1	/	/	/
O=C(CCCN1CCC(c2ccccc2)C1)c1ccc2c(c1)OCCO2 (stereo unspecified)	33	-20	35*	-8	-26
COc1ccc(-c2csc(NC(=O)C3=NN(c4ccccc4)C(=O)CC3)n2)cc1	18	57*	24*	-6	-18
COc1cccc(CNC(=O)[C@@H]2CCCN2C(=O)[C@H]2CCCCN2C(=O)c2cccc(Cl)c2)c1	1	1	/	/	/
CCCC(C(=O)Nc1ccc(S(=O)(=O)N2CCCC2)cc1)c1ccccc1 (stereo unspecified)	41*	26	-6	8	4
CCSc1nc2cc(OC)c(OC)cc2c(=O)n1CCc1ccccc1	-2	22	-4	-2	2
CC(C)(C)S(=O)N1Cc2cc(C(=O)N3CCc4ccccc4C3)nc(-c3cccc(-c4cccnc4)c3)c2[C@@H]1CCO (stereo partly specified)	2	26	15	-10	-7
COc1ccc2c(c1)Sc1ccccc1N2CCN(C)C	/	/	48*	-4	-22
O=C1NC[C@H](c2ccccc2)OC(=O)[C@@H](Cc2ccc(F)cc2)C/C=C\C[C@H]1CC(=O)N(CCO)Cc1ccccc1	49*	81*	34*	-2	-14
COc1ccc(/C=N\NC(=O)c2ccccc2OC)cc1COc1ccccc1C	0	27	7	-3	-3
SMILES	TAAR1 agonist	TAAR1 antagonist	CHRM1 antagonist	CHRM1 agonist	CHRM1 PAM
Cc1ccc(NS(=O)(=O)c2cccc3nsnc23)cc1C	-1	2	40*	-8	-26
COc1ccc([C@H]2CC(=O)C=C(c3ccc(C)cc3)C2)cc1OC	4	28	1	-3	-6
CC(=O)NCCCNC(=S)NCCCN(Cc1ccc(Cl)cc1)c1ccc(Br)cn1	10	35	-2	-7	-1
Cc1cccc(C2CN(C)CCc3c2cc(O)c(O)c3Cl)c1 (stereo unspecified)	5	-6	-25	-7	5
O=C(CCC(=O)OCc1ccc(C(=O)Oc2ccccc2)cc1)Nc1cccc2ccccc12	8	49*	-2	-3	2
O=C(/C=C(\Nc1cccc(Cl)c1)c1ccccc1)c1ccccc1	4	-19	/	/	/
O=C(Nc1ccccc1)c1cc(C2CCCCN2S(=O)(=O)c2ccccc2)on1 (stereo unspecified)	3	-12	-1	-6	-2
CCCNC(=O)c1cc2c(c(-c3cccc(-c4ccc(F)cc4)c3)n1)[C@@H](CCO)N(S(=O)C(C)(C)C)C2 (stereo partly specified)	12	49*	19	-2	-10
Cc1ccc(-c2nnc(SCC(=O)N/N=C/c3ccccc3C(=O)O)n2-c2ccc(Cl)cc2)cc1	1	-31	-13	-3	9
O=C1N[C@@H](c2ccccc2)COC(=O)[C@H](Cc2ccc(F)cc2)C/C=C\C[C@H]1CC(=O)N(CCO)Cc1ccccc1	6	18	0	-1	3
COC(=O)C(Cc1ccc(OC(=O)c2ccc(Cl)cc2)cc1)N1Cc2ccccc2C1=O (stereo unspecified)	16	45	21*	3	-15
O=C(Nc1ccnn1C1CCN(C(=O)c2cccnc2)CC1)c1cccc(F)c1	0	10	-13	-2	11
COC(=O)N1Cc2ccnnc2CC1c1ccccc1-c1ccccc1 (stereo unspecified)	1	-6	/	/	/
CCN(CC)S(=O)(=O)c1ccc(N2CCOCC2)c(NC(=O)c2cccc3ccccc23)c1	12	40	21	-3	-13
COc1ccc(/C=C\C(=O)O[C@@H]2C(O)C(O[C@@H]3OC(C)[C@H](O[C@@H]4OCC(O[C@H]5O[C@H](CO)[C@@H](O)C(O)C5O)C(O)C4O)C(O)C3O)[C@H](OC(=O)[C@]34CCC(C)(C)C[C@@H]3C3=CCC5[C@@]6(C)CC(O)C(O[C@@H]7OC(CO)C(O)[C@H](O)[C@H]7O)[C@@](C)(C(=O)O)C6CC[C@@]5(C)[C@]3(CO)CC4)O[C@H]2C)cc1 (stereo partly specified)	/	/	85*	95*	-37
CN(C)c1ccc(NC(=O)Nc2ccc3snnc3c2)cc1	22	58*	21	2	-12
Cc1cccc(C)c1NC(=O)C1CCCN(CCCc2ccccc2)C1 (stereo unspecified)	5	-8	97*	-7	-24
CC(=O)n1c(-c2ccccc2)c(CO)c2ccccc21	2	-3	-3	-5	6
N#Cc1ccc(S(=O)(=O)NCC2CCN(C(=O)C(=O)c3cc4ccccc4o3)CC2)cc1	6	-8	/	/	/
COc1cccc(NC(=O)Nc2cccn(Cc3ccccc3)c2=O)c1	3	1	5	0	0
N#Cc1c(N2CCN(c3ccc(F)cc3)CC2)nc(N)c2c(N)nc3c(c12)CC(=O)N3C1CC1	9	49	31*	0	-8
CCC(NC(=O)c1cc(COc2ccc(F)cc2Cl)on1)c1ccncc1 (stereo unspecified)	43*	24	1	10	9
O/N=C/c1cccc[n+]1CCCCCC[n+]1ccccc1/C=N/O	2	3	45*	-9	-22
